An excerpt weighted towards active compounds, which were near 2.5% of everything screened.
SIAE inh: human SIAE inhibitors, primary screen, biochemical, fluorescence polarization, FP-Rh probe, 1536-well HTS. Sialate O-acetylesterase (Homo sapiens), Q9HAT2. SIAE FP-Rh probe binding. inhibition, % at 9.66 µM. actives 0.69% (n = 370,000). AID 1053197, 2014;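 active = inhibition above a cutoff: mean of compounds within the control limits plus 3 SD of those, cut at about 17% in these data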;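 also: 0% = plate median of compound wells and 100% = probe without SIAE protein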
PRMT1 FP inh: PRMT1 methyltransferase inhibitors, primary screen, biochemical, fluorescence polarization; Protein arginine N-methyltransferase 1 (Homo sapiens), Q99873; recombinant PRMT1, activity-based probe fluorescence polarization; inhibition, % at 2.79 µM; actives 1.3% (n = 370,000); AID 652257, 2013;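 active = inhibition above about 21% made by adding two undisclosed values, limit read from the data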
ABHD4 inh: ABHD4 inhibitors, primary screen, biochemical, fluorescence polarization, mouse; inhibition, % at 8.92 µM; (Lyso)-N-acylphosphatidylethanolamine lipase (Mus musculus), Q8VD66; purified mABHD4, FP-Rh probe fluorescence polarization; actives 0.54% (n = 370,000);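 active = inhibition exceeding the mean over every tested compound plus 3 SD, cut at about 30% in these data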;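 also: 0% = plate median of compound wells and 100% = S159A mutant with DMSO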
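Test system: mABHD4 protein; Read-out basis: % inhibition; Incubation: 45 min + 60 min at 25 °C; Repeats: single replicate; Technique: fluorescence polarization with parallel and perpendicular emission, 525/598 nm; Compound: 8.92 µM, single dose; Benchmarks: full inhibition S159A mutant plus DMSO, zero as sample-well median.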
TCR-CD3 inh: inhibitors of human TCR-CD3 interaction, primary screen, biochemical, fluorescence, TAMRA-labeled TCR probe; actives 0.37% (n = 360,000); inhibition, % at 9.4 µM; in the data active = inhibition above about 19%;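 also: recombinant mutant TCR 2C K166C tagged with TAMRA read by polarization; 0% = receptor in buffer alone and 100% = receptor with positive control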
HTRA1 inhibitor: HTRA1 serine protease inhibitors, primary screen, biochemical, fluorescence polarization, HTS | actives 0.5% (n = 340,000) | recombinant HTRA1, FP-rhodamine activity-based probe | Q92743 | inhibition, % at 5.96 µM; in the data active = inhibition above about 36%;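 also: 0% = enzyme with DMSO and 100% = wells lacking enzyme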
Target sequence (Q92743 whole entry, looked up): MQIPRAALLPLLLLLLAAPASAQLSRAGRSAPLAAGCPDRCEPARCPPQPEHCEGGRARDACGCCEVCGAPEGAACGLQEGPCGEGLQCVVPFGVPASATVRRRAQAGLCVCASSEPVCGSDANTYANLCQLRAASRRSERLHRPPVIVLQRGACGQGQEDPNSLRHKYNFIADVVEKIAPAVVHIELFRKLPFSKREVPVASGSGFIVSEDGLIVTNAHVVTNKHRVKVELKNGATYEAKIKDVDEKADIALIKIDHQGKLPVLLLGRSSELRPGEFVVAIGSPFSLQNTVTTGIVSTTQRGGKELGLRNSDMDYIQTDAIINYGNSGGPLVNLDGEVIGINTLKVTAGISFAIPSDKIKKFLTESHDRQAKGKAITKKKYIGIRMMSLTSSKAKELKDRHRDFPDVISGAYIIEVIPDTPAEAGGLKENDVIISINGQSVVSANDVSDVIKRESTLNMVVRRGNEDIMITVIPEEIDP
SIAE inh conf: human SIAE inhibitors, retest, confirmation, biochemical, fluorescence polarization, FP-Rh probe, triplicate; AID 1117263, 2014; SIAE FP-Rh activity-based probe; inhibition, % at 9.66 µM; actives 13% (n = 2,300); shares compounds with SIAE inh;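 active = mean inhibition of the replicates above the hit cutoff set in the primary screen, cut at about 17% in these data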;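 also: 0% = SIAE with DMSO and probe and 100% = probe without SIAE; inhibitors lower polarization as more probe stays unbound to SIAE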
* marks the source's active call; other numbers are inactive results; / = not tested or not shown.

SMILES | SIAE inh | PRMT1 FP inh | ABHD4 inh | TCR-CD3 inh | HTRA1 inhibitor | SIAE inh conf
Cc1ccc(Nc2c(-c3ccccc3)nc3cnccn23)cc1 | 2.0 | -2.4 | 3.8 | 4.6 | 2.0 | /
COc1ccc(S(=O)(=O)N2CCOC2CNC(=O)C(=O)NCCCN2CCOCC2)cc1OC (stereo unspecified) | -0.6 | -1.4 | -0.2 | 0.0 | 2.2 | /
CN(C)c1ccc(NC(=O)Nc2csc3ccccc23)cc1 | 17.5* | -0.1 | 15.8 | 8.3 | / | 8.9
Cn1c(SCC(=O)NC(=O)c2cccc([N+](=O)[O-])c2)nnc1-c1ccc(F)cc1 | 22.8* | 1.7 | -3.1 | 7.5 | 0.6 | 4.6
Cc1c(CCC(=O)NCCCn2ccnc2)c(=O)oc2cc3occ(C(C)(C)C)c3cc12 | 18.2* | -2.1 | 11.9 | -4.8 | 1.1 | 0.7
CCCc1cc(=O)oc2c(CN3CCCC3)c(O)c(Cl)cc12 | 19.9* | -1.9 | 6.7 | 9.0 | 5.1 | 4.1
O=C(O)c1ccc(NC(=O)c2ccc3c(c2)C(=O)N(c2ccccc2)C3=O)cc1 | -16.2 | 1.6 | 6.3 | 0.9 | 4.1 | /
Cc1cc(/C=C2\SC(=O)N(C)C2=O)c(C)n1-c1ccc(O)cc1 | -1.6 | 1.7 | 14.6 | 2.2 | -1.6 | /
Cc1ccc(O)c(CNc2cccc3cccnc23)c1 | 4.5 | -0.6 | 7.1 | -5.8 | 22.1 | /
O=C(N/N=C/c1cn(Cc2ccccc2)c2ccccc12)c1cc(O)cc(O)c1 | 19.8* | 5.1 | 6.5 | 12.0 | 6.7 | -7.1
O=C(NNC(=O)c1ccc(Br)s1)c1cccc(Cl)c1 | 0.9 | 1.9 | 3.3 | -5.7 | 4.2 | /
COc1ccccc1NC(=O)C1=C(C)Nc2nc(-c3cccs3)nn2C1c1cccnc1 (stereo unspecified) | 18.0* | 4.4 | -1.4 | -4.2 | -9.1 | 0.4
CS(=O)(=O)NCCCCCCNS(C)(=O)=O | 17.1* | -4.5 | -5.0 | 3.5 | 4.3 | 0.2
CC(NC(=O)c1ccc(NC2=NC3CS(=O)(=O)CC3S2)cc1)c1ccccc1 (stereo unspecified) | -6.8 | -0.3 | 0.0 | 8.5 | -0.3 | /
Cc1cccc(OCCn2cc(/C=N/NC(=O)c3ccncc3)c3ccccc32)c1 | 30.9* | 1.3 | 7.4 | 6.8 | 6.2 | -2.7
CCOc1ccc(-c2ccc(SCC(=O)NC3CCCCC3)nn2)cc1 | -4.2 | -7.2 | -0.1 | 8.8 | 0.6 | /
O=C(COC(=O)C1CCCN1C(=O)c1cccs1)c1ccccc1 (stereo unspecified) | 17.2* | 1.6 | -0.4 | -2.8 | -0.2 | -5.6
CC#CC(=O)N[C@H]1CC[C@@]23CCCN2C(=O)CCC[C@H]3[C@H]1C | 0.2 | -2.4 | 3.0 | / | / | /
Cc1ccc(CSc2nnc(-c3n[nH]c4c3CCC4)n2N)cc1 | 3.6 | 1.8 | -1.3 | / | / | /
Oc1cccc(/C=N/Nc2cccc3cccnc23)c1 | 6.7 | 8.9 | 19.9 | -4.7 | 17.6 | /
COc1ccc(C(=S)N2CCN(C)CC2)cc1Br | 4.9 | -2.1 | -6.4 | 2.9 | 2.9 | /
CCNc1nc(NCC)nc(N/N=C/c2ccc(O)c(O)c2)n1 | 17.8* | -1.1 | 12.7 | 8.0 | 31.7 | 1.5
CC(OC(=O)C1CCN(S(=O)(=O)c2ccc(Cl)cc2)CC1)C(=O)NC1CCCCC1C (stereo unspecified) | 19.0* | -3.8 | 1.5 | 3.9 | -3.7 | -2.2
Cc1ccc(CNc2ncnc3ccc(-c4ccoc4C)cc23)o1 | 6.8 | 11.1 | 3.3 | 5.7 | / | /
CC1CN(c2ccc(NC(=S)Nc3ccc(N4CC(C)OC(C)C4)cc3)cc2)CC(C)O1 (stereo unspecified) | 20.3* | -1.7 | 23.6 | -2.4 | 13.8 | -3.8
SMILES | SIAE inh | PRMT1 FP inh | ABHD4 inh | TCR-CD3 inh | HTRA1 inhibitor | SIAE inh conf
COc1cccc(CNC(=O)c2cccc(NC(=O)C3=C(C)OCCS3)c2)c1 | 20.7* | 1.4 | -10.6 | -8.5 | -3.8 | -4.0
CCN(CC)CCOc1nc(C)nc2c1oc1ccccc12 | 17.7* | -3.1 | 0.4 | 0.1 | -3.3 | 2.7
Cc1ccc2[nH]c3c(N4CCc5ccccc5C4)ncnc3c2c1 | 23.2* | 3.8 | 29.3 | 1.5 | -26.6 | 13.0
O=C(O)c1cccc(NC2=C(N3CCOCC3)C(=O)c3ccccc3C2=O)c1 | -3.4 | -0.7 | 5.4 | -3.1 | 2.1 | /
O=C(O)c1cccc(Cn2c(Cl)c(/C=N/NC(=O)c3ccccc3)sc2=O)c1 | 0.8 | 7.3 | -0.8 | 4.7 | 2.5 | /
COc1cccc(NC(=O)C(C)Sc2nnc(C3CC3)n2C2CC2)c1 (stereo unspecified) | 1.4 | -2.6 | -6.2 | -3.7 | -1.5 | /
CCOC(=O)C1CC(=NO)c2ccc(OC)c(OC)c2C1 (stereo unspecified) | 2.2 | 1.7 | 11.6 | -1.2 | -0.2 | /
N#Cc1cccc(NC(=O)CSc2ccc3c4c(cccc24)C(=O)c2ccccc2-3)c1 | 56.5* | 3.6 | 8.1 | 4.3 | 1.7 | 48.5*
CC1=C(C(=O)N(C(C)C)C(C)C)CC(CC(=O)NCc2cccs2)C(=O)N1CCCN1CCCC1=O (stereo unspecified) | 20.8* | 4.9 | 5.3 | -6.3 | / | 0.4
CCc1ccc(O)c(N=Cc2cccc(C)c2O)c1 | 9.3 | 2.1 | 19.8 | 0.3 | 26.3 | /
O=C(N=Nc1c(O)[nH]c2c(Cl)cc(Cl)cc12)c1ccccc1O | 29.1* | 2.6 | 19.8 | 8.0 | / | -2.6
CCN(CC)CCCn1c2c(c(SCC(=O)Nc3ccccc3Cl)nc1=O)CCC2 | 18.1* | -1.7 | 3.2 | 2.6 | -6.2 | -1.1
Cc1ccc(-n2nc(C)c3c2OC(N)=C(C#N)C3c2ccncc2)cc1 (stereo unspecified) | 19.2* | 1.7 | 22.4 | 2.8 | 8.8 | 4.8
C/C(=N\OCC(=O)OCC(=O)NC(=O)c1ccc(OC(F)F)cc1)c1ccc2c(c1)OCO2 | 6.1 | -0.8 | 8.6 | -4.2 | 0.3 | /
CCN(CC)c1ccc(/C=N/NC(=O)c2nnn(-c3nonc3N)c2C(C)C)c(O)c1 | 17.2* | 10.2 | 18.0 | -5.1 | 35.1 | 4.5
Oc1ccc(-c2cn3ccccc3n2)cc1O | -3.6 | 3.8 | 21.5 | 18.7 | 11.6 | /
CC(=O)Nc1nc(C2COc3ccccc3O2)cs1 (stereo unspecified) | -3.5 | 0.4 | -8.2 | 3.9 | 3.6 | /
O=C(O)c1ccc(C2(c3ccc(C(=O)O)cc3)OC(=O)c3ccccc32)cc1 | -4.5 | -0.4 | 0.6 | 1.8 | -4.6 | /
C[C@H]1[C@H](NC(=O)c2ccc(Cl)c(Cl)c2)CC[C@@]23CCCN2C(=O)CCC[C@@H]13 | 6.8 | -0.4 | 1.8 | / | / | /
